Measurements from ChEMBL document CHEMBL1828511, “Searching for new NO-donor aspirin-like molecules: Furoxanylacyl derivatives of salicylic acid and related furazans” (Bioorg Med Chem, 2011).
The source made the active and inactive calls. No cut-off for these calls is given here.

Tests used:
[1] = tested on: Rattus norvegicus; assay: Antiinflammatory activity in Wistar rat assessed as inhibition of carrageenan-induced paw edema at dose equimolar to 120 mg/kg aspirin, administered intragastrically immediately after carrageenan challenge measured after 3 hrs by water plethysmometer relative to control; format: functional; conditions: po, route intragastric
In short: (§1)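 Male Wistar rats (180–200 g). Edema induced by intraplantar 0.1 mL of 1% carrageenan in 1% CMC into the right hindpaw. Compounds given intragastrically in 1% CMC (10 mL/kg) immediately afterwards. Aspirin at 120 mg/kg, others equimolar. Paw volume by water plethysmometer before and at 3 h. Reported as % inhibition versus vehicle (=100). Groups of 6–8, mean ± SEM, Dunnett's test.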

[2] = molecular target: T1, Prostaglandin G/H synthase 2 (Homo sapiens) (UniProt P35354); assay: Inhibition of COX2 in LPS-stimulated human monocytes assessed as inhibition of arachidonic acid-stimulated PGE2 production at 100 uM pre-incubated for 30 mins before addition of arachidonic acid measured after 15 mins by EIA; format: cell-based
T1 sequence (whole entry): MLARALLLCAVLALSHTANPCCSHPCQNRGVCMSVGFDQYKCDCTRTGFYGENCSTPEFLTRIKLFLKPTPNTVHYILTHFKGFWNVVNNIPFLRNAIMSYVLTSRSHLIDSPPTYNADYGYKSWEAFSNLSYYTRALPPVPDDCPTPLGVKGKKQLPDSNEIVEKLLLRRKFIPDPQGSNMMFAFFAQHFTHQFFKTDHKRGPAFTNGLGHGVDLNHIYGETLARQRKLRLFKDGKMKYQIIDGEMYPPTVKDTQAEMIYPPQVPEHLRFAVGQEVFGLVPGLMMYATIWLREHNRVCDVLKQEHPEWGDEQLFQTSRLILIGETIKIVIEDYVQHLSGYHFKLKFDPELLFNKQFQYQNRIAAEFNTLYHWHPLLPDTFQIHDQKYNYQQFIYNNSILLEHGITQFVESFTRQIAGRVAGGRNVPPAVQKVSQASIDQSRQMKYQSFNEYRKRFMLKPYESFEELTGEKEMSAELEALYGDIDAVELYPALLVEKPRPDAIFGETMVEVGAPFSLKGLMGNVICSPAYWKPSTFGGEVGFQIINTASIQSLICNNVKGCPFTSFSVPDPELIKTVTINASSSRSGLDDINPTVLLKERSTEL
In short: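 Human monocytes (10⁶ cells/mL) induced with LPS for 18 h at 37 °C, 5% CO2, then resuspended in FCS-free RPMI-1640. Compound (from 200-fold DMSO stocks) added for 30 min, then arachidonic acid (100 µM) for 15 min. Supernatant PGE2 by EIA. % inhibition versus untreated control, minus no-arachidonate background.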

[3] = Stability of the compound in human serum assessed as half life at 200 uM by RP-HPLC analysis; format: ADME, cell-free
In short: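 Compound added from 10 mM acetonitrile stock to human serum preheated to 37 °C. Disappearance followed by RP-HPLC (C18; acetonitrile/water 55:45, 0.1% TFA). Half-life from pseudo-first-order fit.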

[4] = Antiaggregatory activity in human platelet rich plasma assessed as inhibition of collagen-induced platelet aggregation at 300 uM preincubated for 10 mins before collagen challenge measured after 10 mins by aggregometry; format: functional
In short: (§2)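 PRP from citrated human blood (200g, 20 min). Compound preincubated 10 min, then submaximal collagen (0.8–1.5 µg/mL) added. Light transmission recorded at 37 °C under stirring (1000 rpm) for 10 min. Vehicle 0.5% DMSO. Result is % inhibition versus control. IC50 by nonlinear regression, otherwise % inhibition at 300 µM. At least five experiments.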

[5] = Stability of the compound in 0.1 M HCl at pH 1 assessed as compound remaining at 100 uM after 3 hrs by RP-HPLC analysis; format: physicochemical; conditions: read-out: Stability
[6] = tested on: Rattus norvegicus; assay: Ulcerogenicity in Wistar rat assessed as damage in gastric mucosa-lesion index at dose equimolar to 120 mg/kg aspirin, administered intragastrically after 3 hrs by stereomicroscopy; format: toxicity, organism-based; parameters: dose 120 mg/kg, route intragastric; conditions: in vivo, po
In short: (§3)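 Male Wistar rats (180–200 g), fasted 24 h with water available. Groups of 8–10 given aspirin 120 mg/kg intragastrically, or equimolar doses, in 1% CMC. Killed 3 h later. Glandular mucosa examined under stereomicroscope. Each hemorrhagic lesion scored by greatest length and summed as lesion index. Mean ± SEM, ANOVA with Newman–Keuls test.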

[7] = Stability of the compound in phosphate buffer at pH 7.4 assessed as half life at 100 uM by RP-HPLC analysis; format: physicochemical
In short: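 Compound held at 37 °C, final concentration 100 µM. Aliquots taken over time and analysed by RP-HPLC (C18; acetonitrile/water 55:45 with 0.1% TFA). Pseudo-first-order rate constants and half-lives obtained by fitting remaining ester versus time to one-phase exponential decay.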

[8] = molecular target: Prostaglandin G/H synthase 1 (Homo sapiens) (UniProt P23219); assay: Inhibition of COX1 in human platelets assessed as inhibition of A23187-stimulated TXB2 production at 100 uM pre-incubated for 30 mins before addition of A23187 measured after 10 mins by EIA
Prostaglandin G/H synthase 1 (Homo sapiens), sequence (P23219 whole entry): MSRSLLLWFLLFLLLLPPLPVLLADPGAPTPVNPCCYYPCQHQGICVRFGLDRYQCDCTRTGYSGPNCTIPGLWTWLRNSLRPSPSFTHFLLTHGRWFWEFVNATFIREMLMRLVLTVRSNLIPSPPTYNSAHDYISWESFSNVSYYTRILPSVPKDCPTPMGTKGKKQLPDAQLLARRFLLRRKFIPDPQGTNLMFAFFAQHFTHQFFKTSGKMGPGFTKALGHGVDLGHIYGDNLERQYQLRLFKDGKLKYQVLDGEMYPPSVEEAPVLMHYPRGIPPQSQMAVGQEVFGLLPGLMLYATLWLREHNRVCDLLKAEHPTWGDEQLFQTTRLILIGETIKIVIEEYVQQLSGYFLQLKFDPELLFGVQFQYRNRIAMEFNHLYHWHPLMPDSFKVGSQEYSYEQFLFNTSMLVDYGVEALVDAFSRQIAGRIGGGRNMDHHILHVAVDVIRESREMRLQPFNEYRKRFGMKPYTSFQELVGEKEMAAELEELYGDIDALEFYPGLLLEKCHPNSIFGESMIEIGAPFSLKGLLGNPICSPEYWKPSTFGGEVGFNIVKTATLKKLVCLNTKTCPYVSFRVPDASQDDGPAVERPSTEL
In short: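 Washed human platelets (10⁸ cells/mL) incubated 30 min at 37 °C with compound, diluted from 400-fold DMSO stocks. A23187 (2 µM) then added for 10 min at 37 °C, and reaction stopped with methanol. Supernatant TXB2 measured by EIA. % inhibition versus untreated control, after subtracting no-ionophore background.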

[9] = Antiaggregatory activity in human platelet rich plasma assessed as inhibition of collagen-induced platelet aggregation preincubated for 10 mins before collagen challenge measured after 10 mins by aggregometry in presence of 50 uM of sGC inhibitor ODQ; format: functional
In short: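 Collagen-induced aggregation in human PRP run as in the standard assay, with the sGC inhibitor ODQ (50 µM) present. Compound preincubated 10 min before submaximal collagen (0.8–1.5 µg/mL). Light transmission followed 10 min at 37 °C. At least five experiments.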

[10] = tested on: Aorta; assay: Vasodilatory activity in Wistar rat thoracic aorta assessed as relaxation of L-phenylephrine-induced vasoconstriction in presence of 1 uM sGC inhibitor ODQ; format: functional, tissue-based
In short: (§4)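 Rat aortic strips equilibrated 120 min, then contracted with phenylephrine. At plateau, cumulative concentrations of vasodilator added. Tension recorded isometrically. Results given as EC50 ± SE. Where tested, ODQ was added to the bath 5 min before contraction.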

[11] = tested on: Aorta; assay: Vasodilatory activity in Wistar rat thoracic aorta assessed as relaxation of L-phenylephrine-induced vasoconstriction; format: functional, tissue-based; in short: as §4
[12] = Antiaggregatory activity in human platelet rich plasma assessed as inhibition of collagen-induced platelet aggregation preincubated for 10 mins before collagen challenge measured after 10 mins by aggregometry; format: functional; in short: as §2
[13] = tested on: Rattus norvegicus; assay: Antiinflammatory activity in Wistar rat assessed as inhibition of carrageenan-induced paw edema at 120 mg/kg, administered intragastrically immediately after carrageenan challenge measured after 3 hrs by water plethysmometer relative to control; format: functional; conditions: po, route intragastric; in short: as §1
[14] = Stability of the compound in phosphate buffer at pH 7.4 assessed as compound remaining at 100 uM after 3 hrs by RP-HPLC analysis; format: physicochemical; conditions: read-out: Stability
In short: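 Each compound was incubated in pH 7.4 aqueous buffer at a final 100 µM and held at 37 ± 0.5 °C. Aliquots taken at timed intervals were run on RP-HPLC (C18; acetonitrile/water 55:45 with 0.1% TFA; 1.2 mL/min), calibrated linearly over 1–200 µM. Remaining ester versus time was fitted to one-phase exponential decay.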

[15] = tested on: Rattus norvegicus; assay: Ulcerogenicity in Wistar rat assessed as damage in gastric mucosa-lesion index at 120 mg/kg, administered intragastrically after 3 hrs by stereomicroscopy; format: toxicity, organism-based; parameters: dose 120 mg/kg, route intragastric; conditions: in vivo, po; in short: as §3
[16] = molecular target: T2, Thromboxane A2 receptor (Homo sapiens, UniProt P21731); assay: Antagonist activity at thromboxane receptor in human blood assessed as inhibition of U-46619-induced effect; format: functional
T2 sequence (P21731 whole entry): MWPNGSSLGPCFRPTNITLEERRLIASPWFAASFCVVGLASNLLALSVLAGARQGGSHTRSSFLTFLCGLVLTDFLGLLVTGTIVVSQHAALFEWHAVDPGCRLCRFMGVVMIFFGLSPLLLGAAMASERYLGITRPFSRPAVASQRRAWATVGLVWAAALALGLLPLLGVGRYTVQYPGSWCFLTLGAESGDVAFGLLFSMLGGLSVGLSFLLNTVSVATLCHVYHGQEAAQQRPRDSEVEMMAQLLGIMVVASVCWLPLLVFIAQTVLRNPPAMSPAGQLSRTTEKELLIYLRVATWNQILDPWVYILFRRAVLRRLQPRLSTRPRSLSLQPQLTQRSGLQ
In short: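 Citrated human blood pretreated with 1 mM acetylsalicylic acid; PRP made by 200g spin for 20 min. PRP incubated with compound or vehicle (0.5% DMSO), then challenged with U-46619 (0.5–2.5 µM). Aggregation recorded as light transmission at 37 °C with stirring. At least four experiments per compound.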

SMILES | inhibition in vivo [1] | inhibition [2] | half-life at 200 µM [3] | inhibition at 300 µM [4] | remaining at 3 h, 100 µM [5] | UI [6] | half-life at 100 µM [7] | inhibition [8] | IC50 [9] | EC50 [10] | Activity [11] | EC50 [11] | IC50 [12] | inhibition in vivo at 120 mg/kg [13] | remaining at 3 h, 100 µM [14] | UI [15] | IC50 [16] | inhibition in vivo at 120 mg/kg ([1]; dose 120 mg/kg)
O=C(CCOc1nonc1-c1ccccc1)Oc1ccccc1C(=O)O | 38.6% | inactive | 40 min | 12% | 98% | 1.2 mm | 318 min | inactive | – | – | – | – | – | – | – | – | – | –
O=C(CCOc1no[n+]([O-])c1S(=O)(=O)c1ccccc1)Oc1ccccc1C(=O)O | 49.6% | inactive | 30 min | – | 96% | 0.4 mm | 360 min | inactive | 152 µM | 0.97 µM | Dose-dependent effect | 0.014 µM | 7.8 µM | – | – | – | – | –
CC(=O)Oc1ccccc1C(=O)O [ASPIRIN] | – | – | 63 min | – | 90% | – | – | – | – | – | – | – | 54 µM | 43% | 90% | 50 mm | – | –
O=C(CCOc1nonc1S(=O)(=O)c1ccccc1)Oc1ccccc1C(=O)O | 38.8% | inactive | 35 min | 2.6% | 97% | 0.3 mm | 370 min | inactive | – | – | – | – | – | – | – | – | – | –
N#Cc1c(CSCC(=O)Oc2ccccc2C(=O)O)no[n+]1[O-] | 54.9% | inactive | 13 min | – | 96% | 1.2 mm | 33 min | inactive | 88 µM | 2.4 µM | Dose-dependent effect | 0.04 µM | 7.3 µM | – | – | – | – | –
NC(=O)c1nonc1CSCC(=O)Oc1ccccc1C(=O)O | 39.6% | inactive | 27 min | – | 97% | 0.3 mm | 50 min | inactive | – | – | – | – | 144 µM | – | – | – | 39 µM | –
O=C(O)c1ccccc1O [SALICYLIC ACID] | – | – | – | – | – | 1.1 mm | – | – | – | – | – | – | – | – | – | – | – | 36.8%
O=C(CCOc1no[n+]([O-])c1-c1ccccc1)Oc1ccccc1C(=O)O | 37.6% | inactive | 35 min | 17% | 98% | 0.3 mm | 288 min | inactive | – | – | Dose-dependent effect | 11 µM | – | – | – | – | – | –
N#Cc1nonc1CSCC(=O)Oc1ccccc1C(=O)O | 38.9% | inactive | 14 min | 36% | 96% | 0.2 mm | 38 min | inactive | – | – | – | – | – | – | – | – | – | –
NC(=O)c1c(CSCC(=O)Oc2ccccc2C(=O)O)no[n+]1[O-] | 39.4% | inactive | 27 min | – | 97% | – | 45 min | inactive | 59 µM | – | Dose-dependent effect | 23 µM | 66 µM | – | – | – | 38 µM | –
